Bioassay records: PubChem, several laboratories
MEKK2 mut-MEK5 = MEK5 binding signal on mutant MEKK2 PB1, primary screen, biochemical, multiplex bead flow cytometry, Alexa488-MEK5 | Alexa488-MEK5 binding to MEKK2 mutant | percent response, % at 10 µM | actives 0.35% (n = 290,000); in the data active means percent response above about 24%, passing the limit was not always enough
MEKK2 WT-MEK5 = modulators of MEK5 binding to wildtype MEKK2, primary screen, biochemical, multiplex bead flow cytometry, Alexa488-MEK5; Alexa488-MEK5 binding to MEKK2 WT; actives lie on both sides; binding response (% of control), % at 10 µM; actives 1.1% (n = 290,000); in the data active means binding response below about 67% or above about 130%; inconclusive means no clear call, values can overlap the other calls; inactive means in between
UBC13 inh = UBC13 polyubiquitin chain formation inhibitors, primary screen, biochemical, TR-FRET, uHTS; Ubiquitin-conjugating enzyme E2 N (Homo sapiens), P61088; inhibition, % at 20 µM; actives 0.47% (n = 330,000); in the data active means inhibition above about 45%, passing the limit was not always enough; inconclusive means no clear call, values can overlap the other calls
Target sequence (P61088 whole entry, looked up): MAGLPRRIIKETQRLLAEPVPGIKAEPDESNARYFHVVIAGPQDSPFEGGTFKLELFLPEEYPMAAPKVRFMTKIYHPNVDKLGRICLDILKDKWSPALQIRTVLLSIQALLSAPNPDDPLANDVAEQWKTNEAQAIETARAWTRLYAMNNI
Apaf-1 inh = inhibitors of human Apaf-1 apoptosome, primary screen, biochemical, DEVD-Rh110 fluorescence, uHTS | reconstituted apoptosome caspase-3 activity | inhibition, % at 20 µM | actives 0.71% (n = 330,000); active means inhibition of at least 40% at 20 µM
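Material: reconstituted apoptosome with Apaf-1, cytochrome c, caspase-9, procaspase-3, dATP / Buffer or medium: pH 7.5 Hepes buffer with CHAPS, BSA, DTT / Also added: cytochrome c with DEVD-Rh110 / Schedule: compound with Apaf-1, dATP, procaspase-3 30 min, then 50 min reaction, room temperature / Technique: rhodamine 110 fluorescence at Ex 480/Em 540 nm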
MEKK3 PB1 HTS = modulators of MEKK3-MEK5 PB1 binding, primary screen, biochemical, wildtype MEKK3, multiplex bead flow cytometry, Alexa488-MEK5 | AID 1529, 2009 | actives 1.4% (n = 290,000) | binding response (% of control), % at 10 µM | bead-based flow cytometry, Alexa488-MEK5 binding to MEKK3; actives lie on both sides; 0 = blocked by unlabeled MEK5, 100 = vehicle | Mitogen-activated protein kinase kinase kinase 3 (Homo sapiens), Q99759;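 active means binding response more than 3 SD above or below the average of its plate-row segment, actives on both sides; inconclusive means wells at one plate position flagged as instrument error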;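 further: Alexa488 bead fluorescence after subtracting the streptavidin-only scavenger bead signal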
Target sequence (Q99759 whole entry, looked up): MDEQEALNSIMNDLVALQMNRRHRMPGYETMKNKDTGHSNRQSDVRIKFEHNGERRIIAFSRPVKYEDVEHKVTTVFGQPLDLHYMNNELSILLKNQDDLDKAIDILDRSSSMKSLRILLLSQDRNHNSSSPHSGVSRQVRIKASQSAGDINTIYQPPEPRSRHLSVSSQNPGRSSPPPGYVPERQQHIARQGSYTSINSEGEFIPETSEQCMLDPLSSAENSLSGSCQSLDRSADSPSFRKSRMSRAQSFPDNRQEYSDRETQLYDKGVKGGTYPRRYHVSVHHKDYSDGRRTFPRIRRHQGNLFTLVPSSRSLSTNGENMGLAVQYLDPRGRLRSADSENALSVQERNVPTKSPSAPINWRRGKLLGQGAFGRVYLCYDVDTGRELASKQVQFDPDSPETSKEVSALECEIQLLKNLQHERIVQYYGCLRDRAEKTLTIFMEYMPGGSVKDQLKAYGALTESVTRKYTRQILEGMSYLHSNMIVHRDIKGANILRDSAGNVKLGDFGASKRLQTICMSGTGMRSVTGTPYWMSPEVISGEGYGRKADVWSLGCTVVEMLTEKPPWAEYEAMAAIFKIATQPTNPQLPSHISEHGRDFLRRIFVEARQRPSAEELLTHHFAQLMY
MEKK2wt confirm = modulators of MEK5 binding to wildtype MEKK2, confirmation, biochemical, single concentration, multiplex bead flow cytometry; shares compounds with MEKK3 PB1 HTS; Alexa488-MEK5 binding to MEKK2 WT; actives lie on both sides; binding response (% of control), % at 10 µM; actives 2.4% (n = 5,900); in the data active means binding response below about 16% or above about 210%; inactive means in between
MEKK2mut confirm = mutant MEKK2 PB1-MEK5 binding signal retest – biochemical, single concentration, multiplex bead flow cytometry, confirmation; shares compounds with MEKK3 PB1 HTS; Alexa488-MEK5 binding to MEKK2 mutant; percent response, % at 10 µM; actives 2% (n = 5,900); AID 1893, 2009; in the data active means percent response mostly above about 71%, no sharp cut-off; inactive means mostly below about 38%;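 further: higher means compound restores mutant binding toward wildtype level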
MEKK3-MEK5 inh = MEKK3 wild-type PB1 binding to MEK5, inhibitors, confirmation, biochemical, bead multiplex flow cytometry, single concentration, wildtype | shares compounds with MEKK3 PB1 HTS | Alexa488-MEK5 binding to MEKK3; active compounds read low | binding response (% of control), % at 10 µM | actives 1.8% (n = 5,900) | AID 1894, 2009;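 active means binding response below 72% of control, or above a set upper limit, though filed actives all read lower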;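 further: lower values mean stronger disruption of MEK5 binding to MEKK3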
Of the large screens only hits and unclear results are named; the others gave an inactive call (follow-up assays come after a bar, where shown); ! = a repeat was not active; [ ] = dose if it differs, or a comment. A selection: hits, their analogues and other compounds. The true share with any hit is near 2.9%.

Cc1[nH]c2ccc(OCc3ccccc3)cc2c1CCN	MEKK2 WT-MEK5 162 | MEKK2wt confirm inactive | MEKK2mut confirm inactive | MEKK3-MEK5 inh inactive
Cc1cc(C=C2C(=O)NC(=S)NC2=O)c(C)n1C1CCCC1	none
CN1CCN(c2ccc(Cl)cc2N)CC1	none
O=c1[nH]c(O)c(/C=C2/C=CC(c3cc(Cl)ccc3Cl)=N2)c(=O)[nH]1	MEKK2 WT-MEK5 63[inhibitor] | MEKK2wt confirm inactive | MEKK2mut confirm inactive | MEKK3-MEK5 inh inactive
O=c1[nH]c(=O)n(C2CCCCC2)c(O)c1C=NCCCn1ccnc1	none (no result: MEKK2 mut-MEK5, MEKK2 WT-MEK5, MEKK3 PB1 HTS)
CCOC(=O)c1c(/N=C/c2c(O)n(-c3ccccc3F)c(=S)[nH]c2=O)sc2c1CCCC2	MEKK2 WT-MEK5 64[inhibitor] | MEKK2wt confirm inactive | MEKK2mut confirm inactive | MEKK3-MEK5 inh inactive
CC(=NCCCn1ccnc1)c1c(O)n(C2CCCCC2)c(=O)[nH]c1=O	MEKK3 PB1 HTS 132 | MEKK2wt confirm inactive | MEKK2mut confirm inactive | MEKK3-MEK5 inh inactive
CC(N)Cc1c[nH]c2ccc(OCc3cccs3)cc12 (stereo unspecified)	MEKK2 WT-MEK5 140 | MEKK2wt confirm inactive | MEKK2mut confirm inactive | MEKK3-MEK5 inh inactive
CCN(CC)c1ccc(CN(C)CCc2ccc(OC)c(OC)c2)cc1	MEKK2 mut-MEK5 24, MEKK2 WT-MEK5 135 | MEKK2wt confirm inactive | MEKK2mut confirm inactive | MEKK3-MEK5 inh inactive
CN1CC=C(/C=C/c2ccc(-c3ccccc3)cc2)CC1	MEKK2 WT-MEK5 167 | MEKK2wt confirm inactive | MEKK2mut confirm inactive | MEKK3-MEK5 inh inactive
Cc1cc(N2CCCCC2)ccc1C=C1C(=O)N(C)C(=S)N(C)C1=O	MEKK2 WT-MEK5 29[inhibitor] | MEKK2wt confirm inactive | MEKK2mut confirm inactive | MEKK3-MEK5 inh inactive
C[C@]1(O)CCC2C3CC[C@H]4C[C@@H](OC(=O)CNC(=O)CN)CC[C@]4(C)C3CC[C@@]21C (stereo partly specified)	none (no result: MEKK2 mut-MEK5, MEKK2 WT-MEK5, MEKK3 PB1 HTS)
N#Cc1c(Cl)nc(Cl)c2c1CCN(Cc1ccccc1)C2	MEKK3 PB1 HTS 183 | MEKK2wt confirm inactive | MEKK2mut confirm inactive | MEKK3-MEK5 inh inactive
CCOc1cc2c(cc1OCC)-n1cccc1C(c1ccc(C(C)C)cc1)NC2 (stereo unspecified)	MEKK2 WT-MEK5 141 | MEKK2wt confirm inactive | MEKK2mut confirm inactive | MEKK3-MEK5 inh inactive
O=c1c2ccccc2nc(CNCC2CCCO2)n1-c1ccc(F)cc1 (stereo unspecified)	none
Cc1cc(O)c2c(c1)OC(C)(C)C1=C2CC(C)CC1 (stereo unspecified)	none
COc1ccc(N2C(=O)/C(=C/c3ccc(C)o3)C(=O)NC2=S)cc1	none
COc1ccc(N2C(=O)/C(=C/c3cc(C)n(-c4ccc(C)cn4)c3C)C(=O)NC2=S)c(OC)c1	MEKK2 WT-MEK5 33[inhibitor] | MEKK2wt confirm inactive | MEKK2mut confirm inactive | MEKK3-MEK5 inh inactive
O=C(Nc1ccc(F)c([N+](=O)[O-])c1)N1C[C@H]2C[C@@H](C1)c1cccc(=O)n1C2	none
COc1ccc(C(CC(=O)N2CCC3(CC2)OCCO3)NS(=O)(=O)c2ccc(C)cc2)cc1 (stereo unspecified)	MEKK3 PB1 HTS 78[inhibitor] | MEKK2wt confirm inactive | MEKK2mut confirm inactive | MEKK3-MEK5 inh inactive
CN1C2c3ccccc3C3C4c5ccccc5C(C31)C(C2[N+](=O)[O-])N4C (stereo unspecified)	none
CC[C@@H]1C(=O)OC[C@@H]1Cc1cncn1C	MEKK2 WT-MEK5 55![inhibitor] | MEKK2wt confirm inactive | MEKK2mut confirm inactive | MEKK3-MEK5 inh inactive
Cc1cc(OCC(=O)N2CCC(C(N)=O)CC2)c2c3c(c(=O)oc2c1)CCCC3	none
CC/C(=N\N1CCN(C)CC1)c1c(O)[nH]c(=O)[nH]c1=O	MEKK3 PB1 HTS 140 | MEKK2wt confirm inactive | MEKK2mut confirm inactive | MEKK3-MEK5 inh inactive
Cc1ccc(Cl)cc1N1CCN(CCN)CC1	MEKK2 mut-MEK5 40, MEKK2 WT-MEK5 139 | MEKK2wt confirm inactive | MEKK2mut confirm inactive | MEKK3-MEK5 inh inactive
COC(=O)C1=C(c2ccc(C(C)=O)cc2)C[C@@H]2CC[C@H]1N2C(=O)NCCO	none (no result: MEKK2 mut-MEK5, MEKK2 WT-MEK5, MEKK3 PB1 HTS)
CC/C(=N\N1CCCCC1)c1c(O)[nH]c(=O)[nH]c1=O	none
OCCNc1c2c(nc3ccccc13)CCCC2	MEKK2 WT-MEK5 0.0[inhibitor], MEKK3 PB1 HTS 0.0[inhibitor] | MEKK2wt confirm inactive | MEKK2mut confirm inactive | MEKK3-MEK5 inh inactive
c1ccc(-c2[nH]c[n+](CC3CO3)c2-c2ccccc2)cc1 (stereo unspecified)	MEKK2 WT-MEK5 152, Apaf-1 inh 51 | MEKK2wt confirm inactive | MEKK2mut confirm inactive | MEKK3-MEK5 inh inactive
C[C@]12CCC3C(CC[C@H]4C[C@@H](O)CC[C@]34C)C1CCC2=O (stereo partly specified)	none (no result: MEKK2 mut-MEK5, MEKK2 WT-MEK5, MEKK3 PB1 HTS)
Cc1cc(C=C2C(=O)N(C)C(=S)N(C)C2=O)c(C)n1C1CCCCC1	MEKK2 WT-MEK5 72[inhibitor] | MEKK2wt confirm inactive | MEKK2mut confirm inactive | MEKK3-MEK5 inh inactive
COc1ccc(OC)c(N2C(=O)/C(=C/c3ccco3)C(=O)NC2=S)c1	MEKK2 WT-MEK5 66[inhibitor], UBC13 inh inconclusive, Apaf-1 inh 73 | MEKK2wt confirm inactive | MEKK2mut confirm inactive | MEKK3-MEK5 inh inactive
CN1C[C@H](CNC(=O)OCc2ccccc2)C[C@@H]2c3cccc4c3c(cn4C)C[C@H]21	MEKK2 WT-MEK5 158 | MEKK2wt confirm inactive | MEKK2mut confirm inactive | MEKK3-MEK5 inh inactive
Cc1cc(C)n(CCOC(=O)C2C(C=C(Cl)Cl)C2(C)C)n1 (stereo unspecified)	none
Cc1[nH]c2ccc(O)cc2c1CCN	none (no result: MEKK2 mut-MEK5, MEKK2 WT-MEK5, MEKK3 PB1 HTS)
COc1ccc(/C=C/C2=CCN(C)CC2)cc1	none
COc1ccc(CNC(C)Cc2cccs2)cc1 (stereo unspecified)	none
C=CCN1C(=O)NC(=O)/C(=C/c2ccc(OC)c(CSc3ccccn3)c2)C1=O	MEKK3 PB1 HTS 80[inhibitor] | MEKK2wt confirm inactive | MEKK2mut confirm inactive | MEKK3-MEK5 inh inactive
